We go through ten molecules from ChEMBL document CHEMBL1154978, “Sesquiterpenes from Maytenus jelskii as potential cancer chemopreventive agents” (J Nat Prod, 2010).

Series [1] has as its system Raji. The series is described as follows: Cytotoxicity against human Raji cells carrying EBV genome by trypan blue staining method. Also noted: concentration or dose not given beside the values. It is filed as cell-based. A digest of the protocol: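 Raji cells grown in RPMI-1640 with 10% FBS and exposed for 48 h at 37 °C to n-butyric acid (4 mmol), TPA (32 pmol) and test compound in DMSO. Viability of treated cells was read by Trypan Blue staining.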

The test system of series [2] is Raji. The series is described as follows: Inhibition of TPA-induced EBV early antigen activation in human Raji cells at 1000 molar ratio after 48 hrs relative to TPA by indirect immunofluorescence technique. It is filed as cell-based. Also noted: scale not given: the % may be the effect or the level left. The settings on record: human gammaherpesvirus 4.
Series [3] concerns Raji. Kind of series: Inhibition of TPA-induced EBV early antigen activation in human Raji cells at 100 molar ratio after 48 hrs relative to TPA by indirect immunofluorescence technique. In kind it is cell-based. More on the design: scale not given: the % may be the effect or the level left. As to conditions: human gammaherpesvirus 4.
For series [4], the system named is Raji. The series is described as follows: Inhibition of TPA-induced EBV early antigen activation in human Raji cells at 10 molar ratio after 48 hrs relative to TPA by indirect immunofluorescence technique. It is filed as cell-based. Also noted: scale not given: the % may be the effect or the level left. As to conditions: human gammaherpesvirus 4.
The test system of series [5] is Raji. Kind of series: Inhibition of TPA-induced EBV early antigen activation in human Raji cells at 500 molar ratio after 48 hrs relative to TPA by indirect immunofluorescence technique. In kind it is cell-based. Also noted: scale not given: the % may be the effect or the level left. As to conditions: human gammaherpesvirus 4.
The subject of series [6] is Mus musculus. The series is described as follows: Inhibition of DMBA-induced/TPA-promoted carcinogenesis in ICR mouse assessed as reduction of papilloma-bearing mice at 85 nmol administered 1 hr before TPA treatment measured after 15 weeks.
Series [7] deals with Mus musculus. The series is described as follows: Inhibition of DMBA-induced/TPA-promoted carcinogenesis in ICR mouse assessed as reduction in number of skin papillomas per mouse at 85 nmol administered 1 hr before TPA treatment measured after 20 weeks. In kind it is functional, organism-based. A digest of the protocol:
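Female SPF ICR mice, 6 weeks old, 15 per group, with shaved backs. Initiation was a single topical dose of DMBA (100 µg, 390 nmol) in 0.1 mL acetone. From one week later, TPA (1 µg, 1.7 nmol) in acetone was applied twice weekly. Compound (85 nmol in 0.1 mL acetone) was applied topically 1 h before each TPA dose. Papillomas per mouse were recorded weekly for 20 weeks.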

In series [8] the test system is Mus musculus. The series is described as follows: Inhibition of DMBA-induced/TPA-promoted carcinogenesis in ICR mouse assessed as reduction of papilloma-bearing mice at 85 nmol administered 1 hr before TPA treatment measured after 20 weeks.
For series [9], the system named is Mus musculus. The series is described as follows: Inhibition of DMBA-induced/TPA-promoted carcinogenesis in ICR mouse assessed as reduction of papilloma-bearing mice at 85 nmol administered 1 hr before TPA treatment measured after 10 weeks.

The source made the active and inactive calls. No cut-off for these calls is given here.

For the molecule `CC(=O)O[C@H]1[C@H](OC(=O)c2ccccc2)[C@@]2(C)[C@@H](OC(=O)c3ccccc3)C[C@@H]3[C@@H](OC(=O)c4ccccc4)[C@]2(OC3(C)C)[C@@](C)(O)[C@H]1O`, the Activity was 60% in the series with Raji [1]; 13.7% in the series with Raji [2]; 87.1% in the series on Raji [3]; 100% in the series on Raji [4]; 54.2% in the series on Raji [5].
On to `CC(=O)O[C@H]1[C@H](OC(=O)c2ccccc2)[C@@]2(C)[C@@H](OC(=O)c3ccccc3)C[C@@H]3[C@@H](OC(C)=O)[C@]2(OC3(C)C)[C@@](C)(O)[C@H]1O` [2BETA,3BETA,4BETA,TRIHYDROXYCELARBICO], for which the Activity was 60% in the series with Raji [1]; 0% with Raji [2]; 77.5% in the series with Raji [3]; 98.6% with Raji [4]; 33.2% in the series with Raji [5]. The Papilloma-bearing mice % with Mus musculus [6] is 53.3%; in the series on Mus musculus [8] it was 90%; in the series with Mus musculus [9], 20%. Moreover, the outcome in the series with Mus musculus [7] was Active.
For `CC(=O)O[C@H]1[C@H](OC(=O)c2ccccc2)[C@@]2(C)[C@@H](OC(=O)/C=C/c3ccccc3)C[C@@H]3C[C@]2(OC3(C)C)[C@@](C)(O)[C@H]1OC(C)=O`, the Activity came to 60% in the series on Raji [1]; 11.8% in the series with Raji [2]; 86.3% in the series with Raji [3]; 100% with Raji [4]; 53.2% in the series with Raji [5].
The corresponding values for `CC(=O)O[C@H]1[C@H](OC(=O)c2ccccc2)[C@@]2(C)[C@@H](OC(=O)/C=C/c3ccccc3)C[C@@H]3C[C@]2(OC3(C)C)[C@@](C)(O)[C@H]1O` are 60%, 10.9%, 86.2%, 100% and 52%.
The corresponding values for `CC(=O)O[C@H]1[C@H](OC(=O)c2ccccc2)[C@@]2(C)[C@@H](OC(=O)c3ccccc3)C[C@@H]3[C@@H](OC(C)=O)[C@]2(OC3(C)C)[C@@](C)(O)[C@H]1OC(=O)c1cccnc1` are 60%, 7.5%, 87.6%, 100% and 36.6%.
For the molecule `CC(=O)O[C@H]1[C@H](OC(=O)c2ccccc2)[C@@]2(C)[C@@H](OC(=O)/C=C/c3ccccc3)C[C@@H]3[C@@H](OC(C)=O)[C@]2(OC3(C)C)[C@@](C)(O)[C@H]1O`, the Activity was 60% in the series on Raji [1]; 9.3% in the series on Raji [2]; 84.3% in the series on Raji [3]; 100% in the series with Raji [4]; 50.1% in the series with Raji [5].
The corresponding values for `CC(=O)O[C@H]1[C@H](OC(=O)c2ccccc2)[C@@]2(C)[C@@H](OC(=O)/C=C/c3ccccc3)C[C@@H]3[C@@H](OC(C)=O)[C@]2(OC3(C)C)[C@@](C)(O)[C@H]1OC(C)=O` are 60%, 8.9%, 87.4%, 100% and 39.6%.
Regarding `CC1=C(/C=C/C(C)=C/C=C/C(C)=C/C=C/C=C(C)/C=C/C=C(C)/C=C/C2=C(C)CCCC2(C)C)C(C)(C)CCC1` [BETA CAROTENE], the Activity in the series on Raji [1] came to 70%; in the series with Raji [2], 8.6%; with Raji [4], 100%; in the series with Raji [5] it was 33.3%.
For the molecule `CC(=O)O[C@H]1[C@H](OC(=O)c2ccccc2)[C@@]2(C)[C@@H](OC(=O)/C=C/c3ccccc3)C[C@@H]3[C@@H](O)[C@]2(OC3(C)C)[C@@](C)(O)[C@H]1O`, the Activity was 60% with Raji [1]; 5.3% in the series with Raji [2]; 85.2% in the series with Raji [3]; 100% in the series with Raji [4]; 35.2% in the series on Raji [5].
The corresponding values for `CC(=O)O[C@H]1[C@H](OC(=O)c2ccccc2)[C@@]2(C)[C@@H](OC(=O)/C=C/c3ccccc3)C[C@@H]3[C@@H](O)[C@]2(OC3(C)C)[C@@](C)(O)[C@H]1OC(C)=O` are 60%, 10.1%, 85.2%, 100% and 51.3%.
